The source made the active and inactive calls. The calls are words filed in the database; no cut-off is given here.
Key:
[1] = biological target: Tyrosine-protein kinase BTK (Homo sapiens, UniProt Q06187); test: Inhibition of human recombinant full-length N-terminal His-tagged BTK expressed in baculovirus infected Sf9 insect cells after 60 mins by ADP-Glo kinase assay
Ramos [2] = test: Antiproliferative activity against human Ramos cells over expressing BTK after 48 hrs by CCK-8 assay; assay type: functional, cell-based
Procedure, shortened: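 Cells seeded at 3,000–5,000 per well in RPMI1640 with 10% FBS, held one day at 37 °C and 5% CO₂, then exposed to compound for 48 h. Concentrations ran 1.25 to 40 µM, five replicates per concentration. Read-out is CCK-8 absorbance at 450 nm. IC50 comes from five-point dose-response curves, as the mean of at least three separate experiments.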

Raji = test: Antiproliferative activity against human Raji cells over expressing BTK after 48 hrs by CCK-8 assay; assay type: functional, cell-based
Procedure, shortened: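 Cells seeded at 3,000–5,000 per well in RPMI1640 with 10% FBS, held one day at 37 °C and 5% CO₂, then exposed to compound for 48 h. Read-out is CCK-8 absorbance at 450 nm. IC50 comes from five-point dose-response curves, as the mean of at least three separate experiments.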

Ramos [3] = test: Antiproliferative activity against human Ramos cells over expressing BTK at 10 uM after 72 hrs by CCK-8 assay; assay type: functional, cell-based
Procedure, shortened: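 Ramos cells in RPMI-1640 with 10% FBS at 37 °C and 5% CO₂ were treated at 5, 10 or 20 µM for 24, 48 and 72 h. Viability was read by CCK-8 against an untreated control.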

PBMC [4] = test: Cytotoxicity against human PBMC at 5 to 10 uM after 24 hrs by acridine orange/propidium iodide staining-based fluorescent microscopic analysis; assay type: cell-based
Procedure, shortened: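 PBMC were isolated from venous blood of a healthy adult on Lymphoprep (density 1.077 g/ml), washed in PBS and seeded at about 2.5 × 10⁵ cells/well. Cells were treated at 5, 10 or 20 µM, five replicates, for 24 h at 37 °C in RPMI1640 with 10% FBS. Staining was AO/PI, 1.0 µg/mL each, for 10 min at room temperature. Live cells were counted under a fluorescence microscope with a counting chamber.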

Ramos [5] = test: Induction of apoptosis in human Ramos cells assessed as viable cells at 1 uM after 48 hrs by annexin V-FITC/propidium iodide staining-based flow cytometric analysis relative to control; assay type: functional; conditions: read-out: Activity
Ramos [6] = test: Induction of apoptosis in human Ramos cells assessed as early apoptotic cells at 1 uM after 48 hrs by annexin V-FITC/propidium iodide staining-based flow cytometric analysis relative to control; assay type: functional
Ramos [7] = test: Induction of apoptosis in human Ramos cells assessed as late apoptotic cells at 1 uM after 48 hrs by annexin V-FITC/propidium iodide staining-based flow cytometric analysis relative to control; assay type: functional
Ramos [8] = test: Induction of apoptosis in human Ramos cells assessed as necrotic cells at 1 uM after 48 hrs by annexin V-FITC/propidium iodide staining-based flow cytometric analysis (reference value: 0.2%); assay type: functional
Ramos [9] = test: Induction of apoptosis in human Ramos cells assessed as viable cells at 5 uM after 48 hrs by annexin V-FITC/propidium iodide staining-based flow cytometric analysis relative to control; assay type: functional; conditions: read-out: Activity
Ramos [10] = test: Induction of apoptosis in human Ramos cells assessed as late apoptotic cells at 5 uM after 48 hrs by annexin V-FITC/propidium iodide staining-based flow cytometric analysis relative to control; assay type: functional
Ramos [11] = test: Induction of apoptosis in human Ramos cells assessed as early apoptotic cells at 5 uM after 48 hrs by annexin V-FITC/propidium iodide staining-based flow cytometric analysis relative to control; assay type: functional
Ramos [12] = test: Induction of apoptosis in human Ramos cells assessed as necrotic cells at 5 uM after 48 hrs by annexin V-FITC/propidium iodide staining-based flow cytometric analysis (reference value: 0.2%); assay type: functional
PBMC [13] = test: Cytotoxicity against human PBMC at 5 to 10 uM after 24 hrs by acridine orange/propidium iodide staining-based fluorescent microscopic analysis relative to control; assay type: cell-based
Procedure, shortened: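 PBMC isolated on Lymphoprep (density 1.077 g/ml) from venous blood of one healthy adult, seeded about 2.5 × 10⁵ cells/well in RPMI1640 with 10% FBS. Treated at 5, 10 or 20 µM for 24 h at 37 °C, 5% CO₂, five replicates per concentration. Stained with AO/PI (1.0 µg/mL each, in PBS) for 10 min at room temperature. Live cells counted by fluorescence microscopy and counting chamber.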

Ramos [14] = test: Induction of apoptosis in human Ramos cells assessed as viable cells at 10 uM after 48 hrs by annexin V-FITC/propidium iodide staining-based flow cytometric analysis relative to control; assay type: functional; conditions: read-out: Activity
Procedure, shortened: (§1)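 Ramos cells at 3 to 5 × 10⁵ cells/well were exposed for 48 h in medium with 5% FBS, with DMSO as solvent control. Cells were then fixed in ethanol at 4 °C, stained with Annexin V-FITC/propidium iodide and analysed by flow cytometry. One representative experiment is shown.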

Ramos [15] = test: Induction of apoptosis in human Ramos cells assessed as early apoptotic cells at 10 uM after 48 hrs by annexin V-FITC/propidium iodide staining-based flow cytometric analysis relative to control; assay type: functional; procedure, shortened: as §1
Ramos [16] = test: Induction of apoptosis in human Ramos cells assessed as late apoptotic cells at 10 uM after 48 hrs by annexin V-FITC/propidium iodide staining-based flow cytometric analysis relative to control; assay type: functional; procedure, shortened: as §1
Ramos [17] = test: Induction of apoptosis in human Ramos cells assessed as necrotic cells at 10 uM after 48 hrs by annexin V-FITC/propidium iodide staining-based flow cytometric analysis (reference value: 0.2%); assay type: functional; procedure, shortened: as §1

Sequence of Tyrosine-protein kinase BTK (Q06187 whole entry): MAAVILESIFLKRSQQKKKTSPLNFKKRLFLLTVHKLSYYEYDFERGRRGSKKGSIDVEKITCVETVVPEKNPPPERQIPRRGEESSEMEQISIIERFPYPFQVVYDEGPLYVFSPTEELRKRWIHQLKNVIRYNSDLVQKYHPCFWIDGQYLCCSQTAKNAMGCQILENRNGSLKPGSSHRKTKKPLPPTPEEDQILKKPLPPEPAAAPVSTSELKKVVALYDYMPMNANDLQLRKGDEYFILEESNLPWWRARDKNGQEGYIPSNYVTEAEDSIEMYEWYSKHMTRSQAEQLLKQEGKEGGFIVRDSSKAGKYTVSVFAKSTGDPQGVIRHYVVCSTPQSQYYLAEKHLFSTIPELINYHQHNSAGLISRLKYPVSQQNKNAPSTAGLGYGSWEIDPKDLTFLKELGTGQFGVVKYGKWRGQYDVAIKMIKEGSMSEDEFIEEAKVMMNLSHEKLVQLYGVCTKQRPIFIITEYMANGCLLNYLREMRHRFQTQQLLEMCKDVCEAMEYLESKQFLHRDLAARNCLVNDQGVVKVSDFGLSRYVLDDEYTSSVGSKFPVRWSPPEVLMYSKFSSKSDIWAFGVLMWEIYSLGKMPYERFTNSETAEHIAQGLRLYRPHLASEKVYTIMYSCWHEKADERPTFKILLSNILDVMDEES

| IC50 [1] [µM] | IC50 (Ramos [2]) [µM] | IC50 (Raji) [µM] | Compound | further results |
| --- | --- | --- | --- | --- |
| 0.00092 | > 40 | 36.9 | C=CC(=O)Nc1cccc(Nc2nc(Nc3ccc(NS(=O)(=O)c4ccc(OC)cc4)cc3)ncc2F)c1 | – |
| 0.00118 | 6.49 | 13.2 | C=CC(=O)Nc1cccc(Nc2nc(Nc3ccc(NS(=O)(=O)c4ccc(F)cc4)c(OC)c3)ncc2Cl)c1 | Activity (Ramos [3]): Active; Activity (PBMC [4]): Non-Toxic; viability at 1 µM (Ramos [5]): 55.4%; Activity (Ramos [6]): 23.3%; Activity (Ramos [7]): 4.3%; Activity (Ramos [8]): 17%; viability at 5 µM (Ramos [9]): 25%; Activity (Ramos [10]): 54.6%; Activity (Ramos [11]): 7.2%; Activity (Ramos [12]): 13.2% |
| 0.00914 | 18.8 | 15.5 | C=CC(=O)Nc1cccc(Nc2nc(Nc3ccc(NS(=O)(=O)c4ccc(OC)cc4)cc3)ncc2Cl)c1 | – |
| 0.0786 | 6.44 | 10.5 | C=CC(=O)Nc1cccc(Nc2nc(Nc3ccc(NS(=O)(=O)c4ccc(F)cc4)c(C)c3)ncc2Cl)c1 | – |
| 0.00042 | > 40 | 40.9 | C=CC(=O)Nc1cccc(Oc2nc(Nc3ccc(NS(=O)(=O)c4ccc(OC)cc4)cc3)ncc2Cl)c1 | – |
| 0.00105 | 7.23 | 18.7 | C=CC(=O)Nc1cccc(Oc2nc(Nc3ccc(NS(=O)(=O)c4ccc(C)cc4)c(C)c3)ncc2Cl)c1 | – |
| 0.0585 | > 40 | 17.4 | C=CC(=O)Nc1cccc(Nc2nc(Nc3ccc(NS(=O)(=O)c4ccc(C)cc4)cc3)ncc2Cl)c1 | – |
| 0.0238 | > 40 | 18.7 | C=CC(=O)Nc1cccc(Nc2nc(Nc3ccc(NS(=O)(=O)c4ccc(OC)cc4)cc3)ncc2[N+](=O)[O-])c1 | – |

The next lines start with the molecule.

| Compound | IC50 [1] [µM] | IC50 (Ramos [2]) [µM] | IC50 (Raji) [µM] | further results |
| --- | --- | --- | --- | --- |
| C=CC(=O)Nc1cccc(Nc2nc(Nc3ccc(NS(=O)(=O)c4ccc(F)cc4)c(C)c3)ncc2[N+](=O)[O-])c1 | 0.0854 | > 40 | 22.4 | – |
| C=CC(=O)N1CCC[C@@H](n2nc(-c3ccc(Oc4ccccc4)cc3)c3c(N)ncnc32)C1 [IBRUTINIB] | – | 5.88 | – | Activity (PBMC [13]): 50%; viability at 10 µM (Ramos [14]): 40.2%; Activity (Ramos [15]): 37.6%; Activity (Ramos [16]): 7.5%; Activity (Ramos [17]): 14.7% |
| C=CC(=O)Nc1cccc(Nc2nc(Nc3ccc(NS(=O)(=O)c4ccc(C)cc4)c(C)c3)ncc2[N+](=O)[O-])c1 | 0.0486 | 38 | 14.2 | – |
| C=CC(=O)Nc1cccc(Nc2nc(Nc3ccc(NS(=O)(=O)c4ccc(C)cc4)c(OC)c3)ncc2[N+](=O)[O-])c1 | > 0.1 | > 40 | 34.1 | – |
| C=CC(=O)Nc1cccc(Nc2nc(Nc3ccc(OCCOC)cc3)ncc2F)c1 [SPEBRUTINIB] | – | 18.8 | – | viability at 10 µM (Ramos [14]): 50.9%; Activity (Ramos [15]): 27.7%; Activity (Ramos [16]): 5.9%; Activity (Ramos [17]): 15.6% |

Reference: ChEMBL document CHEMBL4052620, “Design and synthesis of sulfonamide-substituted diphenylpyrimidines (SFA-DPPYs) as potent Bruton's tyrosine kinase (BTK) inhibitors with improved activity toward B-cell lymphoblastic leukemia” (Eur J Med Chem, 2017)
